In the library only some 2.3% were active in any assay of this set; here they are far more common.
TRPC6 inhibitor: mouse TRPC6 channel inhibitors, primary screen, cell-based, HEK293, membrane potential dye; ACh-evoked depolarization; hits give low values; B-score at 10 µM; hit rate 1.1% among 310,000; AID 2553, 2010;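 active = B-score under library mean minus 3 SD, initial fluorescence not abnormally high, positive integrated signal ratio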;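 note: B-score derived from integrated fluorescence ratio over the kinetic read; more negative B-score means stronger inhibition of depolarization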
Target sequence (Q61143 whole entry, looked up): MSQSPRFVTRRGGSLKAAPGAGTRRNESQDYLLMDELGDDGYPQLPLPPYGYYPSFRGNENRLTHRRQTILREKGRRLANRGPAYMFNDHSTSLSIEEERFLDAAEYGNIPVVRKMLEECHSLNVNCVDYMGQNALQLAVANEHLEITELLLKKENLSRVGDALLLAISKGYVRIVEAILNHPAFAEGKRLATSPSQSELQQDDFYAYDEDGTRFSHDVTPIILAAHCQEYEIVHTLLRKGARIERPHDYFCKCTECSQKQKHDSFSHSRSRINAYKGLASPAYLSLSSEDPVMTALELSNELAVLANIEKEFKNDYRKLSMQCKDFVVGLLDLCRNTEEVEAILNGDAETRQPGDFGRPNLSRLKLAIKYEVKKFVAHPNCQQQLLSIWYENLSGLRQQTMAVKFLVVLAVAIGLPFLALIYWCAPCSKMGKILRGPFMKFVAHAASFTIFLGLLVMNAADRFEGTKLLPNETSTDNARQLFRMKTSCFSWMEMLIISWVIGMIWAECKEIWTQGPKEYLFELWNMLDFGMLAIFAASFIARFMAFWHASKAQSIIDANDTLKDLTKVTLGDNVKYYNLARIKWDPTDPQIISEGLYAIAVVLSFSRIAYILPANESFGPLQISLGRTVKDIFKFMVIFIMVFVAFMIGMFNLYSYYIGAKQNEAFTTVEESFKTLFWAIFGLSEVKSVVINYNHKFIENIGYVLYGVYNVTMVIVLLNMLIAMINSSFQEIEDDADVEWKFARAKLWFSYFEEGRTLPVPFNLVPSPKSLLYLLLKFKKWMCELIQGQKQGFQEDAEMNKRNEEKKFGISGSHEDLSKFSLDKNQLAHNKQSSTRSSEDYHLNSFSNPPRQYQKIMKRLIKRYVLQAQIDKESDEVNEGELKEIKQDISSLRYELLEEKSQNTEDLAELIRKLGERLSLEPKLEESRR
TRPC6 activator: mouse TRPC6 channel activators, primary screen, cell-based, HEK293, membrane potential dye; Short transient receptor potential channel 6 (Mus musculus), Q61143; B-score at 10 µM; AID 2550, 2010; hit rate 0.13% among 310,000; HEK293-TRPC6 membrane potential dye fluorescence; hits give high values;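 active = B-score of the integrated fluorescence ratio above library mean plus 3 SD, and starting fluorescence ratio within library mean plus 5 SD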;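 note: higher score means more depolarization so channel activation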
TRPC4 agonist: activators of mouse TRPC4 channel, primary screen, Fluo4 calcium, HEK293 TRPC4beta/mu-opioid cells | Short transient receptor potential channel 4 (Mus musculus), Q9QUQ5 | hit rate 0.49% among 310,000 | Fluo4 calcium fluorescence; hits give high values | AID 2237, 2010 | B-score at 10 µM;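 active = B-score above 5 SD of library B-scores, and initial fluorescence ratio not above library mean plus 5 SD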;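 note: positive B-score marks a calcium rise read as TRPC4 activation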
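Assay system: HEK293 cells stably co-expressing mouse TRPC4beta and mu-opioid receptor / Timing: Fluo4 dye loading 45 min at room temperature, 110 s recording / Signal: Fluo4 calcium-sensitive dye fluorescence, kinetic, 1 Hz baseline / Read-out: integrated baseline-normalised fluorescence ratio, converted to per-well B score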
TRPC4 block: inhibitors of mouse TRPC4 channel, primary screen, Fluo4 calcium, HEK293 TRPC4beta/mu-opioid cells | B-score at 10 µM | hit rate 0.39% among 300,000 | DAMGO-evoked Fluo4 calcium flux; hits give low values | Short transient receptor potential channel 4 (Mus musculus), Q9QUQ5;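 active = B-score over 3 SD under the library average, no early fluorescence shift, positive overall ratio signal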
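Material: HEK293 cells with stable TRPC4beta plus mu-opioid receptor expression / Probe or stimulus: DAMGO in two steps, submaximal then maximal / Compound: single concentration per test compound / Technique: kinetic Fluo4 fluorescence imaging of calcium influx / Read-out: per-well B score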
TRPC4 potent: positive allosteric modulators of TRPC4, primary screen, cell-based, mouse TRPC4beta, HEK293 mu-opioid, Fluo-4 calcium. Short transient receptor potential channel 4 (Mus musculus), Q9QUQ5. DAMGO EC20, Fluo-4 Ca2+ flux; hits give high values. B-score at 10 µM. hit rate 0.42% among 310,000. AID 2227, 2009;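 active = B-score of calcium response area above 5 SD of library B-scores, with initial fluorescence ratio within 5 SD of library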;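 note: B-score of integrated fluorescence ratio over time as area under calcium response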
FID counter: compounds displacing fluorescent DNA intercalator, primary screen, artefact control for HCV NS3 helicase inhibitor project, biochemical, FID fluorescence. DNA fluorescent intercalator displacement. inhibition, % at 7.9 µM. hit rate 0.17% among 290,000; in the data active = inhibition above about 37%;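 note: 0% = vehicle and 100% = reference compound; higher means more ethidium bromide displaced from hairpin DNA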
TRPC4 spec 2: second check of whether TRPC6 inhibitors also affect mouse TRPC4. shares compounds with TRPC6 inhibitor. HEK293 TRPC4/MOR, membrane potential dye fluorescence; channel activated by saturating DAMGO dose. inhibition, % at 10 µM. hit rate 42% among 920;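 active = compounds whose fluorescence signal differed from control wells by over 3 SD, either direction, in both duplicate plates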
TRPC4 spec: mouse TRPC4 modulation by TRPC6 hits, confirmation, selectivity assay for TRPC6 inhibitor project, cell-based, HEK293 TRPC4/mu-opioid, membrane potential dye | shares compounds with TRPC6 inhibitor | membrane potential fluorescence | activity change, negative = inhibition, % at 10 µM | hit rate 61% among 920;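 active = rise or fall in signal beyond 3 SD of buffer-only wells in both replicate plates, either sign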;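 note: integrated kinetic ratio of fluorescence range over baseline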
HEK293 MPD ctr 2-1: nonspecific membrane potential effects, parental HEK293, confirmation, counter-screen for TRPC6 inhibitor project, cell-based, second counter screen; shares compounds with TRPC6 inhibitor; parental HEK293 membrane potential dye fluorescence; maximal acetylcholine challenge after compound addition; signal change vs control, % at 10 µM; hit rate 31% among 920; AID 2779, 2010;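 active = membrane potential signal moving either way by over 3 SD of the maximum-effect control, in both duplicate plates, meaning non-specific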
HEK293 MPD ctr-1: membrane potential modulation in parental HEK293, confirmation, counter-screen for TRPC6 inhibitor project, cell-based | shares compounds with TRPC6 inhibitor | parental HEK293 membrane potential dye fluorescence | membrane potential signal change, % at 10 µM | hit rate 60% among 920 | AID 2780, 2010;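 active = membrane potential signal shifting up or down by more than 3 SD of buffer-only wells, on both duplicate plates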
HEK293 MPD ctr-2: parental HEK293 membrane potential modulation, confirmation, counter-screen for TRPC6 modulator project, cell-based | hit rate 51% among 2,400 | membrane potential dye fluorescence | shares compounds with TRPC6 inhibitor | membrane potential signal change, % at 10 µM;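 active = membrane potential signal moves up or down beyond 5 SD from buffer-only wells, on both duplicate plates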
HEK293 MPD ctr 2-2: second counter-screen for TRPC6 modulators: effect in parental HEK293 cells; shares compounds with TRPC6 inhibitor; membrane potential dye fluorescence; after compound, maximal acetylcholine stimulation; inhibition, % at 10 µM; hit rate 14% among 2,400; AID 488926;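 active = membrane potential signal drops by more than 5 SD from the mean control signal, in both duplicate plates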;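 note: plate controls were acetylcholine ECmax control wells for no effect and buffer only wells for full effect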
TRPC4/MOR mod: TRPC4 modulation by TRPC6 hit compounds, confirmation, selectivity assay for TRPC6 modulator project, cell-based, HEK293 TRPC4/mu-opioid, membrane potential dye, mouse; percent change from control (negative = decrease, positive = increase), % at 10 µM; membrane potential fluorescence; hit rate 69% among 2,400; AID 488927, 2010; shares compounds with TRPC6 inhibitor;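 active = membrane potential signal moved up or down beyond 5 SD of buffer control wells, in both duplicate plates, actives on both sides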;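 note: plate controls were assay buffer wells for no effect and DAMGO maximal-effect wells for full effect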
TRPC4/MOR inh 2: second selectivity test of TRPC6 modulators against mouse TRPC4; shares compounds with TRPC6 inhibitor; HEK293 TRPC4/mu-opioid, membrane potential dye fluorescence; stimulated with maximal-effect DAMGO; inhibition, % at 10 µM; hit rate 55% among 2,400; AID 488928;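 active = drop in membrane potential signal beyond 5 SD of the control wells in both duplicate plates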;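 note: TRPC4 counter screen for TRPC6 hits run under conditions tuned for TRPC6 not TRPC4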
TRPC6 inh conf: mouse TRPC6 channel inhibitors, confirmation, HEK293 cells, membrane potential dye, duplicate. ACh-evoked depolarization. inhibition, % at 10 µM. AID 488960, 2010. shares compounds with TRPC6 inhibitor. hit rate 43% among 3,300;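 active = fluorescence ratio falls more than 5 SD below the full-stimulation control mean, in both duplicate runs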;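 note: integrated fluorescence ratio of peak minus minimum over baseline after agonist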
TRPC6 act confirm: mouse TRPC6 channel activators, confirmation, HEK293 cells, membrane potential dye, duplicate; shares compounds with TRPC6 inhibitor; HEK293-TRPC6 membrane potential dye fluorescence, FDSS; activation, % at 10 µM; hit rate 11% among 2,800; AID 488961, 2010;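 active = ratio signal rise beyond 5 SD above unstimulated control wells' mean, seen in both duplicate runs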;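 note: plate controls were buffer EC0 wells for no effect and acetylcholine ECmax response for full effect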
Starred values were filed as active, the others as inactive; i = inactive; nt = no result given.

SMILES | TRPC6 inhibitor | TRPC6 activator | TRPC4 agonist | TRPC4 block | TRPC4 potent | FID counter | HEK293 MPD ctr-2 | HEK293 MPD ctr 2-2 | TRPC4/MOR mod | TRPC4/MOR inh 2 | TRPC6 inh conf | TRPC6 act confirm | others
CCCOC1CCCN(C(=O)CCCn2nnnc2CN2CCOCC2)C1 (configuration not stated) | i | i | i | i | i | -11 | nt | nt | nt | nt | nt | nt
C(#Cc1ccccc1)C[N+]1(CC#Cc2cccc3ccccc23)CCOCC1 | -5* | i | i | i | i | 31 | -78%* | i | -16%* | i | i | i
COc1cc2nc(N3CCNCC3)nc(N)c2cc1OC | -11* | i | i | i | i | 49* | -246%* | 92%* | -38%* | 53%* | 64%* | i
O=C(CCc1c[nH]c2ccccc12)OCc1cccc([N+](=O)[O-])c1 | i | i | i | i | i | -2 | nt | nt | nt | nt | nt | nt
Cc1cc(C)c(OCCCNCc2ccccc2)c(Br)c1 | i | i | i | i | i | 30 | nt | nt | nt | nt | nt | nt
O=C(Nc1cc(C(F)(F)F)ccc1-n1cnc2ccccc21)c1ccccc1 | -5.3* | i | i | i | i | -11 | 106%* | i | 19%* | i | 47%* | nt
CN(C)CCN(Cc1ccco1)C(=O)c1oc2ccccc2c1NC(=O)COc1ccccc1 | -5.7* | i | i | i | i | 38* | 90%* | i | i | 85%* | 55%* | i
CCc1noc(C)c1C(=O)Nc1ccccc1C(C)(C)C | i | i | i | i | i | -1 | nt | nt | nt | nt | nt | nt
CC1CCN(CC(C)OC(=O)c2ccc3c(c2)OCCO3)CC1 (configuration not stated) | -5.2* | i | i | i | i | 4 | 120%* | i | 15%* | i | i | nt
O=C(CSc1c2c(nc3ccc(Cl)cc13)CCCC2)NCCCN1CCOCC1 | -11* | i | i | i | i | 8 | nt | nt | nt | nt | i | i | TRPC4 spec 2=i;TRPC4 spec=i;HEK293 MPD ctr 2-1=34%*;HEK293 MPD ctr-1=i
CC1CCN(C(=O)c2cc(S(=O)(=O)N3CCCCC3)c[nH]2)CC1 | i | i | i | i | i | -34 | nt | nt | nt | nt | nt | nt
O=C1CCC(c2ccccc2)(C2CCN(Cc3ccccc3)CC2)C(=O)N1 (configuration not stated) | -6.3* | i | i | i | i | nt | 96%* | 84%* | 20%* | 35%* | 74%* | nt
CCNc1nc(N2CCCCC2)nc(-n2nnc(C(=O)OCC)c2C)n1 | i | 12* | i | i | i | -27 | i | i | 112%* | 80%* | i | 68%*
NC(=S)Nc1cccc2cc3ccccc3cc12 | i | i | i | i | i | 7 | nt | nt | nt | nt | nt | nt
O=C(CCNC(=O)C1CCN(S(=O)(=O)c2ccccc2)CC1)NCc1ccccc1Cl | i | i | i | i | i | -35 | nt | nt | nt | nt | nt | nt
CCN1CCN(c2cc(C)c3cc(NC(=O)c4ccc5c(c4)OCO5)ccc3n2)CC1 | i | i | i | i | i | 22 | nt | nt | nt | nt | nt | nt
CCOc1ccccc1Nc1ncnc2ccc(Br)cc12 | i | i | i | i | i | -22 | nt | nt | nt | nt | nt | nt
CCN(CC)c1ccc(NC(=O)C2CCCC2)cc1 | -5.8* | i | i | i | i | -1 | i | i | i | i | i | i
CCN(CC)CCC(=O)N1c2ccccc2Sc2ccc(Cl)cc21 | -5.4* | i | i | i | i | nt | 216%* | i | 35%* | 46%* | 78%* | nt

Source: PubChem BioAssay
